In ChEMBL document CHEMBL3124890, “SAR studies on trisubstituted benzimidazoles as inhibitors of Mtb FtsZ for the development of novel antitubercular agents” (J Med Chem, 2013) one finds IC50, MIC and inhibition data, which are given here for 16 molecules.

The test system of one assay is Vero. Put plainly: Cytotoxicity against Vero cells after 3 days by Alamar Blue assay. The class given is cell-based. As to conditions: Chlorocebus sabaeus, 72 h. The procedure, abridged: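 Vero (African green monkey kidney epithelial) cells were grown without CO₂ in L15 with antibiotics and heat-inactivated calf serum. Cells in medium with 2X Alamar Blue were added at 1.3×10^4 cells/well to 2-fold serial drug dilutions. Plates were incubated 3 days at 37 °C, and IC50 was calculated per the manufacturer's directions.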

Assay [1] has as its system Mycobacterium tuberculosis. Briefly: […]. It is filed as functional. The procedure, abridged: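 Strains were grown at 37 °C in 7H9 Middlebrook broth with 10% OADC, 0.05% Tween and 0.2% glycerol. Compounds were dissolved in DMSO and serially diluted 2-fold, then bacteria were added. Plates were incubated 6 days at 37 °C, then 24 h more with Alamar Blue. MIC was the lowest concentration (μg/mL) that prevented the colour change. Run in triplicate.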

For assay [2], the target named is T1, Cell division protein FtsZ (Mycobacterium tuberculosis) (UniProt P9WN95).
T1 sequence (whole entry): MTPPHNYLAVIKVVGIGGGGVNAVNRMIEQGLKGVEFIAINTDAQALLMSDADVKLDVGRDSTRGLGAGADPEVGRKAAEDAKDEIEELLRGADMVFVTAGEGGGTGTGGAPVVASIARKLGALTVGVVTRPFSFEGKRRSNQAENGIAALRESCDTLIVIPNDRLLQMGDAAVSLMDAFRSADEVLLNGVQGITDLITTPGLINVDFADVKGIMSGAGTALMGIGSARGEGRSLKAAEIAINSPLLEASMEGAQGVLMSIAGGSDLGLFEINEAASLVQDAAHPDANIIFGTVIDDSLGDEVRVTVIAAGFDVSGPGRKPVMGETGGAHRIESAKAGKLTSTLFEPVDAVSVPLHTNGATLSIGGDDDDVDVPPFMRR
Briefly: Inhibition of Mycobacterium tuberculosis FtsZ polymerization expressed in Escherichia coli BL21 (DE3) using GTP as substrate by spectrofluorimetric analysis.

Assay [3] has as its target T1, Cell division protein FtsZ (Mycobacterium tuberculosis). Briefly: Inhibition of Mycobacterium tuberculosis FtsZ polymerization expressed in Escherichia coli BL21 (DE3) using GTP as substrate assessed as disassembly of FtsZ at 40 to 80 uM by transmission electron microscopy. The procedure, abridged: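 His-tagged Mtb FtsZ (pET15b, BL21(DE3), Ni-NTA purified, Bradford-quantified) at 5 µM in 50 mM MES, 5 mM MgCl₂, 100 mM KCl, pH 6.5 was polymerized with 25 µM GTP at 37 °C for 30 min. Compound (40 or 80 µM, ethanol stock) was then added for 5 min more. Samples were diluted 2×, negatively stained with 1% uranyl acetate, and imaged by TEM.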

Assay [4] has the same target. Put plainly: Inhibition of Mycobacterium tuberculosis FtsZ polymerization expressed in Escherichia coli BL21 (DE3) using GTP as substrate assessed as reduction in protofilaments at 40 to 80 uM by transmission electron microscopy. The procedure, abridged:
(§1)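 His-tagged Mtb FtsZ (pET15b, BL21(DE3), Ni-NTA purified) at 5 µM in 50 mM MES, 5 mM MgCl₂, 100 mM KCl, pH 6.5 was preincubated 15 min on ice with 40 or 80 µM compound (ethanol stock). GTP was added to 25 µM and samples were held at 37 °C for 30 min, then diluted 2×, stained with 1% uranyl acetate, and imaged by TEM.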

For assay [5] the target is unchanged. Briefly: Inhibition of Mycobacterium tuberculosis FtsZ polymerization expressed in Escherichia coli BL21 (DE3) using GTP as substrate assessed as reduction in density and population of FtsZ polymers at 40 to 80 uM by transmission electron microscopy. The procedure, abridged: as §1
Assay [6] shares this target. Briefly: Inhibition of Mycobacterium tuberculosis FtsZ polymerization expressed in Escherichia coli BL21 (DE3) using GTP as substrate assessed as reduction in aggregate formation at 40 to 80 uM by transmission electron microscopy. The procedure, abridged:
as §1

In brackets after ≈: the same amount, converted by molar mass. Activity calls are given as the source filed them. The calls are words filed in the database; no cut-off is given here. Some results are limits rather than exact numbers.

Regarding `CN(C)c1cc2[nH]c(C3CCCCC3)nc2cc1NC(=O)OCC(F)(F)F`, the IC50 with Vero was over 100 µg/mL. This molecule also gave an MIC in assay [1] (H37Rv, 144 h) of 0.63 µg/mL (≈ 1.64 µM). Further, the inhibition result in assay [2] was “Dose-dependent effect”.
As to `CCCCOC(=O)Nc1cc2nc(C3CCCCC3)[nH]c2cc1N(C)C`, the IC50 in the assay with Vero is over 100 µg/mL. Moreover, the MIC in assay [1] (H37Rv, 144 h) worked out at 0.06 µg/mL (≈ 0.167 µM); in assay [1] (W210, 144 h), 0.06 µg/mL (≈ 0.167 µM). The inhibition result in assay [3], in assay [4], in assay [5] and in assay [6] was “Active” in each case. In addition, in assay [2], the inhibition result is “Dose-dependent effect”.
Molecule `CCOCCOC(=O)Nc1cc2nc(C3CCCCC3)[nH]c2cc1N1CCCC1` showed an IC50 in the assay on Vero of over 100 µg/mL. Further, the MIC in assay [1] (H37Rv, 144 h) amounted to 1.56 µg/mL (≈ 3.89 µM).
The corresponding values for `CN(C)c1cc2[nH]c(C3CCCCC3)nc2cc1NC(=O)c1ccccc1` are over 100 µg/mL and 1.56 µg/mL (≈ 4.3 µM).
Regarding `COc1ccc(CC(=O)Nc2cc3nc(C4CCCCC4)[nH]c3cc2N(C)C)cc1`, the IC50 in the assay with Vero was over 100 µg/mL. The MIC in assay [1] (H37Rv, 144 h) is over 100 µg/mL.
Molecule `CN(C)c1cc2[nH]c(C3CCCCC3)nc2cc1NC(=O)c1ccc(OC(F)F)cc1` had an IC50 in the assay with Vero of over 100 µg/mL. Further, in assay [1] (H37Rv, 144 h), the minimal inhibitory concentration (MIC) amounted to 0.31 µg/mL (≈ 0.723 µM).
The molecule `Cc1ccc(C(=O)Nc2cc3nc(C4CCCCC4)[nH]c3cc2N2CCCC2)cc1` gave an IC50 with Vero of over 100 µg/mL. In assay [1] (H37Rv, 144 h), this molecule registered an MIC of 3.13 µg/mL (≈ 7.78 µM).
`CCc1ccc(C(=O)Nc2cc3nc(C4CCCCC4)[nH]c3cc2N(C)C)cc1`: in the assay with Vero, the IC50 is over 100 µg/mL. Also, the MIC in assay [1] (H37Rv, 144 h) turned out to be 0.16 µg/mL (≈ 0.41 µM); in assay [1] (W210, 144 h), 0.16 µg/mL (≈ 0.41 µM). In assay [2], the inhibition result was “Dose-dependent effect”.
`COc1ccc(C(=O)Nc2cc3nc(C4CCCCC4)[nH]c3cc2N2CCCC2)cc1` returned an IC50 in the assay on Vero of over 100 µg/mL. The MIC in assay [1] (H37Rv, 144 h) was 6.25 µg/mL (≈ 14.9 µM).
The corresponding values for `C=Cc1cccc(C(=O)Nc2cc3nc(C4CCCCC4)[nH]c3cc2N(CC)CC)c1` are over 100 µg/mL and 25 µg/mL (≈ 60 µM).
Consider `O=C(NCc1ccccc1)Nc1cc2nc(C3CCCCC3)[nH]c2cc1N1CCCC1`, for which, in the assay on Vero, the IC50 was over 100 µg/mL. Moreover, the MIC in assay [1] (H37Rv, 144 h) was 25 µg/mL (≈ 59.9 µM).
`CCN(CC)c1cc2[nH]c(C3CCCCC3)nc2cc1NC(=O)c1ccc(OC(F)(F)F)cc1` registered an IC50 in the assay on Vero of over 100 µg/mL. Moreover, the MIC in assay [1] (H37Rv, 144 h) was over 100 µg/mL.
As to `CCCCOC(=O)Nc1cc2nc(C3CCCCC3)[nH]c2cc1N(CC)CCN(CC)CC`, in the assay with Vero, the IC50 was over 50 µg/mL. For the same molecule, in assay [1] (H37Rv, 144 h), the MIC was found to be 50 µg/mL (≈ 109 µM).
On to `CCCC(C)OC(=O)Nc1cc2nc(C3CCCCC3)[nH]c2cc1N(CC)CC` (stereo unspecified), for which the IC50 in the assay on Vero is over 100 µg/mL. The molecule further came in with an MIC in assay [1] (H37Rv, 144 h) of over 50 µg/mL.
Take `CN(C)c1cc2[nH]c(C3CCCCC3)nc2cc1NC(=O)c1cccc(Br)c1`: the IC50 with Vero was over 100 µg/mL. Besides, the lowest concentration to inhibit growth in assay [1] (H37Rv, 144 h) (MIC) was 3.13 µg/mL (≈ 7.09 µM).
Molecule `CCCCCC(=O)Nc1cc2nc(C3CCCCC3)[nH]c2cc1N(C)C` gave an IC50 with Vero of over 100 µg/mL. This molecule also displayed an MIC in assay [1] (H37Rv, 144 h) of 1.25 µg/mL (≈ 3.51 µM).
